Test results as given in ChEMBL document CHEMBL1157589, “Antifungal 3,5-disubstituted furanones: From 5-acyloxymethyl to 5-alkylidene derivatives” (Bioorg Med Chem, 2010).
Values after ≈ are worked out from the molar mass of the structure shown.

Legend:
Type in all cases: functional
Clavispora lusitaniae [1] = assay: Antifungal activity against Candida lusitaniae 2446/I after 48 hrs by microdilution method
How it was run: (§1)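 Yeasts held on Sabouraud dextrose agar. MIC by NCCLS M27-A broth microdilution in RPMI 1640 with L-glutamine, buffered with 0.165 M MOPS to pH 7.0. Compounds in DMSO (≤2% final), twofold dilutions 500–0.48. Final inoculum 5 × 10³ ± 0.2 cfu mL⁻¹. Incubated at 35 °C; absorbance at 540 nm read at 24 and 48 h. MIC is 80% growth inhibition versus control; run twice in duplicate.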

Candida albicans [2] = assay: Antifungal activity against Candida albicans ATCC 44859 after 24 hrs by microdilution method; details: ATCC 44859, 24 h; how it was run: as §1
Aspergillus fumigatus [3] = assay: Antifungal activity against Aspergillus fumigatus 231 after 48 hrs by microdilution method; details: Aspergillus fumigatus, 231, 48 h
How it was run: (§2)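 Filamentous strains held on Sabouraud dextrose agar. NCCLS M27-A broth microdilution in RPMI 1640 with L-glutamine and 0.165 M MOPS, pH 7.0. DMSO diluent ≤2% final; twofold dilutions 500–0.48. Inoculum 5 × 10³ ± 0.2 cfu mL⁻¹ final.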

Candida albicans [4] = assay: Antifungal activity against Candida albicans ATCC 90028 after 48 hrs by microdilution method; details: ATCC 90028, 48 h; how it was run: as §1
Nakaseomyces glabratus [5] = assay: Antifungal activity against Candida glabrata 20/I after 24 hrs by microdilution method; how it was run: as §1
Candida tropicalis [6] = assay: Antifungal activity against Candida tropicalis 156 after 24 hrs by microdilution method; details: Candida tropicalis, 156, 24 h; how it was run: as §1
Candida parapsilosis [7] = assay: Antifungal activity against Candida parapsilosis ATCC 22019 after 48 hrs by microdilution method; details: Lodderomyces parapsilosis, ATCC 22019, 48 h; how it was run: as §1
[8] = test system: Trichophyton mentagrophytes; assay: Antifungal activity against Trichophyton mentagrophytes 445 after 72 hrs by microdilution method; details: Trichophyton mentagrophytes, 445, 72 h
How it was run: (§3)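 Dermatophyte held on Sabouraud dextrose agar. M27-A microdilution in MOPS-buffered (0.165 M, pH 7.0) RPMI 1640 with L-glutamine. DMSO ≤2% final; twofold dilutions 500–0.48. Inoculum 5 × 10³ ± 0.2 cfu mL⁻¹ final. Incubated at 35 °C; MIC read visually at 72 and 120 h as 80% inhibition of control growth; determined twice in duplicate.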

Pichia kudriavzevii [9] = assay: Antifungal activity against Candida krusei E28 after 24 hrs by microdilution method; details: E28, 24 h; how it was run: as §1
Candida parapsilosis [10] = assay: Antifungal activity against Candida parapsilosis ATCC 22019 after 24 hrs by microdilution method; details: Lodderomyces parapsilosis, ATCC 22019, 24 h; how it was run: as §1
Nakaseomyces glabratus [11] = assay: Antifungal activity against Candida glabrata 20/I after 48 hrs by microdilution method; how it was run: as §1
Aspergillus fumigatus [12] = assay: Antifungal activity against Aspergillus fumigatus 231 after 24 hrs by microdilution method; details: Aspergillus fumigatus, 231, 24 h; how it was run: as §2
Trichosporon beigelii [13] = assay: Antifungal activity against Trichosporon beigelii 1188 after 48 hrs by microdilution method; details: Trichosporon beigelii, 1188, 48 h; how it was run: as §1
Trichosporon beigelii [14] = assay: Antifungal activity against Trichosporon beigelii 1188 after 24 hrs by microdilution method; details: Trichosporon beigelii, 1188, 24 h; how it was run: as §1
Candida albicans [15] = assay: Antifungal activity against Candida albicans ATCC 44859 after 48 hrs by microdilution method; details: ATCC 44859, 48 h; how it was run: as §1
Pichia kudriavzevii [16] = assay: Antifungal activity against Candida krusei E28 after 48 hrs by microdilution method; details: E28, 48 h; how it was run: as §1
Pichia kudriavzevii [17] = assay: Antifungal activity against Candida krusei ATCC 6258 after 24 hrs by microdilution method; details: ATCC 6258, 24 h; how it was run: as §1
Clavispora lusitaniae [18] = assay: Antifungal activity against Candida lusitaniae 2446/I after 24 hrs by microdilution method; how it was run: as §1
Candida tropicalis [19] = assay: Antifungal activity against Candida tropicalis 156 after 48 hrs by microdilution method; details: Candida tropicalis, 156, 48 h; how it was run: as §1
[20] = test system: Trichophyton mentagrophytes; assay: Antifungal activity against Trichophyton mentagrophytes 445 after 120 hrs by microdilution method; details: Trichophyton mentagrophytes, 445, 120 h; how it was run: as §3
Lichtheimia corymbifera [21] = assay: Antifungal activity against Absidia corymbifera 272 after 48 hrs by microdilution method; details: Lichtheimia corymbifera, 272, 48 h; how it was run: as §2
Lichtheimia corymbifera [22] = assay: Antifungal activity against Absidia corymbifera 272 after 24 hrs by microdilution method; details: Lichtheimia corymbifera, 272, 24 h; how it was run: as §2
Pichia kudriavzevii [23] = assay: Antifungal activity against Candida krusei ATCC 6258 after 48 hrs by microdilution method; details: ATCC 6258, 48 h; how it was run: as §1
Candida albicans [24] = assay: Antifungal activity against Candida albicans ATCC 90028 after 24 hrs by microdilution method; details: ATCC 90028, 24 h; how it was run: as §1

Compound `COc1ccc(OCC2C=C(c3ccc(Br)cc3)C(=O)O2)cc1` (centres undefined) has an MIC80 (Clavispora lusitaniae [1]) of 7.81 µM (≈ 2.93 µg/mL), an MIC80 (Candida albicans [2]) of 0.97 µM (≈ 0.364 µg/mL) and an MIC80 (Aspergillus fumigatus [3]) of 7.81 µM (≈ 2.93 µg/mL). For the same compound, the MIC80 (Candida albicans [4]) was 7.81 µM (≈ 2.93 µg/mL), the MIC80 (Nakaseomyces glabratus [5]) was 0.97 µM (≈ 0.364 µg/mL) and the MIC80 (Candida tropicalis [6]) was 7.81 µM (≈ 2.93 µg/mL). The MIC80 (Candida parapsilosis [7]) was 15.6 µM (≈ 5.86 µg/mL), the MIC80 [8] was 1.95 µM (≈ 0.732 µg/mL) and the MIC80 (Pichia kudriavzevii [9]) was 7.81 µM (≈ 2.93 µg/mL). It also gave an MIC80 (Candida parapsilosis [10]) of 7.81 µM (≈ 2.93 µg/mL), an MIC80 (Nakaseomyces glabratus [11]) of 1.95 µM (≈ 0.732 µg/mL) and an MIC80 (Aspergillus fumigatus [12]) of 3.9 µM (≈ 1.46 µg/mL). For the same compound, the MIC80 (Trichosporon beigelii [13]) was 15.6 µM (≈ 5.86 µg/mL), the MIC80 (Trichosporon beigelii [14]) was 7.81 µM (≈ 2.93 µg/mL) and the MIC80 (Candida albicans [15]) was 1.95 µM (≈ 0.732 µg/mL). The MIC80 (Pichia kudriavzevii [16]) was 15.6 µM (≈ 5.86 µg/mL), the MIC80 (Pichia kudriavzevii [17]) was 7.81 µM (≈ 2.93 µg/mL) and the MIC80 (Clavispora lusitaniae [18]) was 3.9 µM (≈ 1.46 µg/mL). For the same compound, the MIC80 (Candida tropicalis [19]) was 7.81 µM (≈ 2.93 µg/mL), the MIC80 [20] was 1.95 µM (≈ 0.732 µg/mL) and the MIC80 (Lichtheimia corymbifera [21]) was 62.5 µM (≈ 23.5 µg/mL). The MIC80 (Lichtheimia corymbifera [22]) was 31.2 µM (≈ 11.7 µg/mL), the MIC80 (Pichia kudriavzevii [23]) was 15.6 µM (≈ 5.86 µg/mL) and the MIC80 (Candida albicans [24]) was 1.95 µM (≈ 0.732 µg/mL).
For `C[C@@H]1[C@H](O)[C@@H](C)/C=C/C=C/C=C/C=C/C=C/C=C/C=C/[C@H](O[C@@H]2O[C@H](C)[C@@H](O)[C@H](N)[C@@H]2O)C[C@@H]2O[C@](O)(C[C@@H](O)C[C@@H](O)[C@H](O)CC[C@@H](O)C[C@@H](O)CC(=O)O[C@H]1C)C[C@H](O)[C@H]2C(=O)O` [AMPHOTERICIN B], the MIC95 (Clavispora lusitaniae [1]) was 0.27 µM (≈ 0.25 µg/mL), the MIC95 (Candida albicans [2]) was 0.03 µM (≈ 0.0277 µg/mL) and the MIC95 (Aspergillus fumigatus [3]) was 0.23 µM (≈ 0.213 µg/mL). The MIC95 (Candida albicans [4]) was 0.14 µM (≈ 0.129 µg/mL), the MIC95 (Nakaseomyces glabratus [5]) was 0.03 µM (≈ 0.0277 µg/mL) and the MIC95 (Candida tropicalis [6]) was 0.09 µM (≈ 0.0832 µg/mL). For the same compound, the MIC95 (Candida parapsilosis [7]) was 0.14 µM (≈ 0.129 µg/mL), the MIC95 (Pichia kudriavzevii [9]) was 0.14 µM (≈ 0.129 µg/mL) and the MIC95 (Candida parapsilosis [10]) was 0.03 µM (≈ 0.0277 µg/mL). It also gave an MIC95 (Nakaseomyces glabratus [11]) of 0.09 µM (≈ 0.0832 µg/mL), an MIC95 (Aspergillus fumigatus [12]) of 0.18 µM (≈ 0.166 µg/mL) and an MIC95 (Trichosporon beigelii [13]) of 1.8 µM (≈ 1.66 µg/mL). For the same compound, the MIC95 (Candida albicans [15]) was 0.06 µM (≈ 0.0554 µg/mL), the MIC95 (Pichia kudriavzevii [16]) was 0.18 µM (≈ 0.166 µg/mL) and the MIC95 (Pichia kudriavzevii [17]) was 0.14 µM (≈ 0.129 µg/mL). It also gave an MIC95 (Clavispora lusitaniae [18]) of 0.14 µM (≈ 0.129 µg/mL), an MIC95 (Candida tropicalis [19]) of 0.11 µM (≈ 0.102 µg/mL) and an MIC95 (Lichtheimia corymbifera [21]) of 2.16 µM (≈ 2 µg/mL). The MIC95 (Pichia kudriavzevii [23]) was 0.14 µM (≈ 0.129 µg/mL) and the MIC95 (Candida albicans [24]) was 0.07 µM (≈ 0.0647 µg/mL).
